In the library only some 4.3% were active in any assay of this set; here they are far more common.
TAAR1 ag: human TAAR1 agonism | activation, % at 3 µM | actives 0.99% (n = 360,000) | Q96RJ0 | CHO RD-HGA16 TAAR1, Fluo-8 calcium fluorescence; vehicle wells 0%, saturating PEA agonist 100% | AID 624467;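 active means activation above the mean activation of all test compounds in the run plus 3 SD, cut at about 38% in these data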
Target sequence (Q96RJ0 whole entry, looked up): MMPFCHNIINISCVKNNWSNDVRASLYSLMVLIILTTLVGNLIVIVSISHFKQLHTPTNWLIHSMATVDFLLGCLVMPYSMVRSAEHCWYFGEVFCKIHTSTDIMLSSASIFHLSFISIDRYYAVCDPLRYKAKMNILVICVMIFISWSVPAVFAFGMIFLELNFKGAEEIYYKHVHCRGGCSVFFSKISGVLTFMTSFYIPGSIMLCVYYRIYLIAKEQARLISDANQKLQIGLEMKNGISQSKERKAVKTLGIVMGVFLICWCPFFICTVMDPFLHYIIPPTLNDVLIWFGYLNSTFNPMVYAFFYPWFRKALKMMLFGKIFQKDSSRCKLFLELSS
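Test system: RD-HGA16 (CHO) cells co-expressing Gα16 and hTAAR1; dosing: one-point dosing at 3 µM (nominal); timing: 17-24 h seeding, 75 min 37 °C dye, 30 min RT; signal: kinetic Fluo-8 calcium fluorescence; read-out basis: % activation relative to PEA EC100 response; controls: DMSO and PEA EC100; replicates: n 1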
GalR3 antagonist: human GalR3 antagonism; O60755; HEK293 GalR3-CNG cAMP membrane potential fluorescence; galR3 body fused to GalR1 C-terminus; inhibition, % at 3 µM; actives 0.44% (n = 360,000); AID 651719;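 active means inhibition above the screen-wide average plus 3 SD, cut at about 13% in these data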;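 further: forskolin and galanin both at EC90 stimulate the cells; cAMP rise reported by CNG channel membrane potential dye signal; 0% = forskolin plus galanin with DMSO and 100% = forskolin alone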
OX1R antag-1: antagonists of human orexin 1 receptor; O43613; CHO/OX1R cells, Fluo-8 calcium fluorescence, orexin A; inhibition, % at 5 µM; actives 0.43% (n = 330,000); AID 434989;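 active means inhibition above its plate's threshold, mean inhibition of all tested compounds on the plate plus 3 SD, cut at about 37% in these data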;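 further: 0% = orexin A challenge wells and 100% = SB-334867-A antagonist wells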
Target sequence (O43613 whole entry, looked up): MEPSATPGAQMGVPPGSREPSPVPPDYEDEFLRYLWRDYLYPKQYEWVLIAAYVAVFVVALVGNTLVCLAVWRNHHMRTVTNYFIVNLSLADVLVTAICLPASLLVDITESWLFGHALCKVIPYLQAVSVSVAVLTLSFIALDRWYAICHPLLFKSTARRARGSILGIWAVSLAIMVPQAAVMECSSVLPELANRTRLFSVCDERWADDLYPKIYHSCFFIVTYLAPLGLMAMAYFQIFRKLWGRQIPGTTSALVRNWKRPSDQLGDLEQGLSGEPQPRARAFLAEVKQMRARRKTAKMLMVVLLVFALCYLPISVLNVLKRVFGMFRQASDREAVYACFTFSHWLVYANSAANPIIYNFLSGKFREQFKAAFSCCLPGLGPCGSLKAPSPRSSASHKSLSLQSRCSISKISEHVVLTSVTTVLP
CHO parental Ca: counter-screen: ATP calcium response change in parental CHO cells; actives 0.63% (n = 330,000); parental CHO-K1, ATP-induced calcium, Fluo-8 fluorescence; inhibition, % at 5.6 µM;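 active means inhibition above that plate's mean sample inhibition plus 3 SD, cut at about 26% in these data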;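 further: 0% = ATP-challenged DMSO wells and 100% = DMSO wells without ATP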
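Material: Parental CHO cells | Reagent: ATP | Compound dosing: Single nominal dose of 5.6 µM per compound | Detection: Intracellular calcium via Fluo-8 no-wash fluorescent dye | Read-out: % inhibition of ATP-induced calcium mobilization | Benchmarks: Low control ATP plus DMSO, high control DMSO only | Replicates: Singlicate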
TAAR1 antag: antagonists of human TAAR1; inhibition, % at 3 µM; CHO RD-HGA16 TAAR1, Fluo-8 calcium fluorescence, antagonist; actives 1.5% (n = 360,000); Q96RJ0;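 active means inhibition above a per-plate cutoff, the mean inhibition of test compounds on that plate plus 3 SD, cut at about 49% in these data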;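 further: 0% = DMSO plus EC80 beta-PEA response and 100% = DMSO alone without agonist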
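Test system: hTAAR1-expressing CHO RD-HGA16 cells, Gα16-coupled; Probe or stimulus: EC80 β-phenethylamine stimulus; Compound dosing: single nominal final test compound concentration of 3 µM; Timing: 140 s kinetic read after compound, 140 s after agonist; Signal: Fluo-8 calcium-sensitive fluorescence; Measure: % inhibition of agonist calcium response; Controls: DMSO and EC80 PEA controls.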
OX1R antag-2: blocks the human orexin 1 receptor. OX1R-expressing cells, FRET antagonist read-out. inhibition, % at 6.6 µM. O43613. AID 485270. actives 1.8% (n = 330,000); in the data active means inhibition mostly above about 38%, no sharp cut-off; inactive means mostly below about 40%;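 further: 0% = agonist challenge alone and 100% = reference antagonist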
nonsel antag count: counter-screen for TAAR1 antagonists: nonselective antagonists | counterscreen cell line, calcium fluorescence, antagonist mode | actives 77% (n = 2,400) | shares compounds with TAAR1 antag | inhibition, % at 3 µM; in the data active means inhibition above about 22%;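 further: CHO-Ga16 host cells stimulated with ATP at an EC80 level; 0% = agonist EC80 plus vehicle and 100% = vehicle without agonist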
TAAR1 ant conf: confirmation of human TAAR1 antagonists; shares compounds with TAAR1 antag; TAAR1-expressing cells, fluorescence antagonist read-out; inhibition, % at 3 µM; actives 40% (n = 2,400); AID 651785; in the data active means inhibition above about 49%;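 further: CHO-Ga16 host cells challenged with agonist PEA near its EC80; 0% = agonist at EC80 plus vehicle and 100% = vehicle with no agonist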
Ga16 nonsel ag: nonselective Ga16 agonism, counter-screen | shares compounds with TAAR1 antag | Ga16-expressing cells, calcium fluorescence, agonist counterscreen | activation, % at 3 µM | actives 18% (n = 2,400) | AID 651953; in the data active means activation above about 12%;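 further: 0% = vehicle wells and 100% = saturating stimulus response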
TAAR1 ag counter: counter-screen for human TAAR1 antagonists: TAAR1 agonists; shares compounds with TAAR1 antag; hTAAR1 cell line, fluorescence activation, agonist mode; activation, % at 3 µM; actives 2% (n = 2,400); in the data active means activation above about 37%;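 further: CHO cells stably expressing TAAR1 with calcium dye readout; 0% = DMSO vehicle and 100% = full agonist response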
Active calls of the source: *; / = no result shown.

SMILES	TAAR1 ag	GalR3 antagonist	OX1R antag-1	CHO parental Ca	TAAR1 antag	OX1R antag-2	nonsel antag count	TAAR1 ant conf	Ga16 nonsel ag	TAAR1 ag counter
Cc1ccc(NC(=O)Nc2cccnc2)cc1NC(=O)Nc1cccnc1	2.0	-9.5	-16.4	-14.3	49.9*	0.7	18.6	35.3	3.5	4.1
Cc1[nH]n(-c2ccccc2)c(=S)c1C=Nc1ccc([N+](=O)[O-])cc1	19.2	-4.2	36.2	26.7	-5.6	18.0	/	/	/	/
CCN(CC)S(=O)(=O)c1ccc(NC(=O)c2cc(-c3ccccc3)nc3ccccc23)cc1	3.0	-3.7	-14.5	-6.9	54.4*	0.8	27.1*	35.3	7.7	-1.6
CCOC(=O)c1c(C)oc2c1c(CN1CCN(CCO)CC1)c(O)c1ccccc12	4.4	-4.8	/	/	-25.3	/	/	/	/	/
Cc1cccc(OCC(=O)Nc2cccc(C(=O)NCC(C)C)c2)c1	32.8	-10.2	-21.5	-17.3	70.5*	24.6	10.3	21.6	7.2	11.2
COc1ccc(-c2cc(C(=O)N3CCN(c4ccccc4O)CC3)c3ccccc3n2)cc1OC	10.9	-0.8	-8.5	-19.9	74.0*	26.1	26.4*	46.5	8.3	6.3
O=C(CNC(=O)c1cccs1)N/N=C/c1cccc(Cl)c1	11.9	2.2	-9.4	7.5	-8.0	1.4	/	/	/	/
O=C(Nc1ccc(N2CCCCC2)cc1)c1cncc(Br)c1	14.2	-4.2	-27.5	-11.0	10.9	26.0	/	/	/	/
COCC(C)NC(=O)C1CC(=O)N(CCc2ccc(F)cc2)C1 (stereo not drawn)	0.9	-5.6	/	/	-23.6	/	/	/	/	/
COc1ccc(CCC(=O)OCC(=O)N2CCN(S(=O)(=O)c3ccc(C)cc3C)CC2)cc1	1.4	-3.8	-11.5	-3.5	-11.2	-2.1	/	/	/	/
Cc1c(Cl)cccc1NC(=O)Cn1c(CCC(=O)O)ccc1-c1ccccc1	1.8	-8.5	0.7	-15.5	-5.3	1.9	/	/	/	/
Cc1ccccc1C(C(=O)NCc1ccccc1)N(Cc1ccco1)C(=O)c1ccccn1 (stereo not drawn)	21.3	-4.1	-7.3	-18.9	50.0*	54.5	27.3*	46.4	8.3	11.7
CN(C)S(=O)(=O)c1cc(NC(=O)CNCCN2CCOCC2)ccc1Cl	0.4	-1.4	-11.0	-9.3	104.5*	14.8	8.1	-3.4	3.1	5.2
O=C(COc1ccccc1C(=O)c1cnn(-c2ccccc2)c1)Nc1ccccc1	1.9	-2.3	-16.6	-16.6	53.2*	23.6	24.0*	40.8	6.1	6.3
Cn1cc(CC(=O)Nc2ccc(Nc3cccnc3)c(Br)c2)c2ccccc21	1.4	6.2	/	/	27.3	/	/	/	/	/
COc1ccc(Cl)cc1Cn1c(C)c(C(=O)NCc2cccc(C(F)(F)F)c2)sc1=O	2.3	-0.3	/	/	11.5	/	/	/	/	/
Cc1ccccc1NC(=S)N(Cc1ccccc1)Cc1cccnc1	5.5	0.7	-60.4	-26.0	-19.8	11.2	/	/	/	/
Cc1ccc(NC(=O)C2CCN(S(C)(=O)=O)CC2)c(C)c1	-0.2	-2.4	/	/	-11.3	/	/	/	/	/
Cc1cc(N2CCN(CC(C)(C)O)C[C@H]2C)ccc1N1CCN(Cc2ccccc2)[C@H](C)C1	2.5	-7.5	/	/	-14.3	/	/	/	/	/
COc1ccccc1NC(=O)Cn1nnc(-c2ccccc2NC(=O)c2ccco2)n1	12.6	-0.2	-21.0	-13.7	55.6*	17.1	21.2	35.2	8.7	13.1
COc1ccc(-c2c(Sc3ccccc3)c3cc(-c4ccc5c(c4)OCO5)ccc3n2C)cc1	2.4	1.5	/	/	-0.7	/	/	/	/	/
Cc1nnsc1S(=O)c1ccc(Br)cc1 (stereo not drawn)	5.2	-7.0	-33.0	-8.1	-6.0	-0.1	/	/	/	/
CCc1ccc(NC(=S)N(Cc2cccc(Br)c2)CC2CCC(C(=O)O)CC2)cc1 (stereo not drawn)	7.7	-7.3	-8.6	-9.3	60.8*	13.1	12.3	27.1	5.1	23.0
COc1ccc(C(=O)Nc2nc3c(s2)Cc2cc(OC)ccc2-3)cc1	14.5	-3.3	-19.9	-3.8	-9.0	15.1	/	/	/	/
CCCCCCNC(=O)N[C@H](C(=O)NCCC[C@H]1CN2C(=NC[C@H]2C)N1CCC(c1ccccc1)c1ccccc1)C(C)O (stereo partly drawn)	/	/	-5.3	-22.6	/	6.9	/	/	/	/
SMILES	TAAR1 ag	GalR3 antagonist	OX1R antag-1	CHO parental Ca	TAAR1 antag	OX1R antag-2	nonsel antag count	TAAR1 ant conf	Ga16 nonsel ag	TAAR1 ag counter
CC(=O)c1ccc(NC(=O)CC(C)S(=O)(=O)c2ccc3c(c2)CCN3C(C)=O)cc1 (stereo not drawn)	0.7	0.4	-20.2	-7.1	-16.7	11.4	/	/	/	/
Cc1ccc(-c2cc(C(=O)N3CCN(c4ccc(O)cc4)CC3)c3ccccc3n2)cc1	14.2	-5.0	-11.2	-15.4	64.7*	-4.1	34.8*	43.3	9.9	8.3
COc1cc(OC)cc(C(=O)Nc2ccccc2-c2nnn(CC(=O)Nc3cc(C)on3)n2)c1	1.6	-8.2	-19.7	-5.9	-3.5	15.2	/	/	/	/
Cc1ccc(C)c(N2CCN(C(=O)CCc3nc(-c4ccccc4F)no3)CC2)c1	7.7	-5.5	7.7	-13.8	63.9*	19.2	18.4	40.4	7.1	10.1
Cc1ccccc1CC1(C)C(=O)Nc2ccc(S(=O)(=O)NC3CCCCC3)cc21 (stereo not drawn)	3.8	-8.5	/	/	21.9	/	/	/	/	/
CCOc1cc(N2CCOCC2)c(OCC)cc1NC(=O)COc1ncnc2ccccc12	6.1	-3.5	-13.0	-18.0	-4.8	1.5	/	/	/	/
O=C(O)c1ccc(N/N=C/c2ccc(OC(=O)c3cccc(Cl)c3)cc2)cc1	19.6	-2.8	-6.6	-8.3	84.1*	6.0	47.8*	60.3*	8.1	12.8
COc1ccc(OC)c(NC(=O)CCNC(=O)N2CC(=O)Nc3ccccc32)c1	2.9	-6.9	/	/	-6.7	/	/	/	/	/
Nc1cc(Cl)nc(N/N=C/c2c(O)ccc3ccccc23)n1	3.1	-1.1	12.8	-5.1	15.5	10.3	/	/	/	/
CCc1nc(SCC(=O)N2CCN(c3ccccc3)CC2)c2oc3ccccc3c2n1	12.6	-2.4	-11.6	-36.0	53.3*	13.7	27.2*	46.6	6.2	4.8
CC(=O)N1CCN(C(=O)CSc2cc(C)c(Br)cc2C)CC1	5.8	-2.4	-13.5	-11.7	-23.7	26.7	/	/	/	/
CCN=C1SC(C(=O)Nc2ccccc2)CC(=O)N1CC (stereo not drawn)	21.0	-2.0	-10.2	1.9	65.2*	19.9	31.0*	53.5*	9.4	10.2
O=C(c1cc(-c2cccs2)nn1-c1ccccc1)N1CCN(S(=O)(=O)c2ccccc2)CC1	8.6	-4.1	-29.9	-9.9	67.7*	12.2	30.0*	51.7*	8.2	7.0
